The target of data set [1] is cGMP-dependent 3',5'-cyclic phosphodiesterase (Homo sapiens, UniProt O00408). Nature of the data set: Inhibition of human recombinant PDE2A expressed in Sf9 cells by scintillation proximity assay.
A short description of data set [2]: Drug level in Wistar rat brain at 10 mg/kg, sc after 1 hr. Also noted: dose 10 mg/kg, route subcutaneous. Particulars: read-out: Drug uptake; call rule not given here. It is filed as ADME, organism-based. An outline of the steps: (§1)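 Male rats dosed once at 10 mg/kg, subcutaneously or orally. Vehicle was mostly 20% HP-b-CD at pH 4, with some dosing in 0.5% methocel suspension or H2O + tartaric acid. Brain (ng/g) and plasma (ng/mL) were sampled 1 h after dosing, and the brain/plasma ratio was derived from these. Values are geometric means of at least two runs ± SEM.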

Data set [3] in a line: Ratio of drug level brain to plasma in Wistar rat at 10 mg/kg, sc after 1 hr. The data set is classed as ADME, organism-based. Details: dose 10 mg/kg, route subcutaneous. To be noted: read-out: BPR. An outline of the steps:
as §1

The nature of data set [4]: Plasma concentration in Wistar rat at 10 mg/kg, sc after 1 hr. Details: dose 10 mg/kg, route subcutaneous. The data set is classed as ADME, organism-based. An outline of the steps:
as §1

The target of data set [5] is cGMP-inhibited 3',5'-cyclic phosphodiesterase 3B (Homo sapiens, UniProt Q13370). Nature of the data set: Inhibition of human recombinant PDE3B expressed in Sf9 cells by scintillation proximity assay.
The target in data set [6] is Phosphodiesterase 6. Nature of the data set: Inhibition of human recombinant PDE6AB expressed in Sf9 cells by scintillation proximity assay.
In data set [7] the target is cGMP-specific 3',5'-cyclic phosphodiesterase (Homo sapiens, UniProt O76074). Nature of the data set: Inhibition of human recombinant PDE5A expressed in Sf9 cells by scintillation proximity assay.
The test system of data set [8] is Cortex. Nature of the data set: Drug uptake in Wistar rat cortex at 0.03 mg/kg, iv after 2 to 30 mins. To be noted: in vivo. Also noted: dose 0.03 mg/kg, route intravenous. It is filed as ADME, organism-based. The procedure, abridged: (§2)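 Male Wistar rats (180–200 g) received 0.03 mg/kg i.v. and were killed at 2, 5, 10 and 30 min, with 3 rats per time point. Brains were rapidly removed and dissected into striatum, hippocampus and whole cortex. Each region was homogenized by ultrasonic probe in 4 volumes of 75% acetonitrile and centrifuged, then drug was quantified by LC-MS.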

The target of data set [9] is High affinity 3',5'-cyclic-AMP phosphodiesterase 7A (Homo sapiens, UniProt Q13946). Nature of the data set: Inhibition of human recombinant PDE7A expressed in Sf9 cells by scintillation proximity assay.
Data set [10] is described as follows: Drug level in Sprague-Dawley rat brain at 10 mg/kg, sc after 1 hr. The data set is classed as ADME, organism-based. Also noted: dose 10 mg/kg, route subcutaneous. To be noted: read-out: Drug uptake. The procedure, abridged: as §1
Data set [11] concerns the target Dual specificity calcium/calmodulin-dependent 3',5'-cyclic nucleotide phosphodiesterase 1B (Homo sapiens, UniProt Q01064). Nature of the data set: Inhibition of human recombinant PDE1B expressed in Sf9 cells by scintillation proximity assay.
Data set [12] has as its system Hippocampus. Nature of the data set: Drug uptake in Wistar rat hippocampus at 0.03 mg/kg, iv after 2 to 30 mins. The data set is classed as ADME, organism-based. Also noted: dose 0.03 mg/kg, route intravenous. Particulars: in vivo. An outline of the steps:
as §2

Data set [13] deals with Dual 3',5'-cyclic-AMP and -GMP phosphodiesterase 11A (Homo sapiens, UniProt Q9HCR9). Nature of the data set: Inhibition of human recombinant PDE11A expressed in Sf9 cells by scintillation proximity assay.
For data set [14], the target named is High affinity cGMP-specific 3',5'-cyclic phosphodiesterase 9A (Homo sapiens, UniProt O76083). Nature of the data set: Inhibition of human recombinant PDE9A expressed in Sf9 cells by scintillation proximity assay.
For data set [15], the target named is 3',5'-cyclic-AMP phosphodiesterase 4A (Homo sapiens, UniProt P27815). Nature of the data set: Inhibition of human recombinant PDE4A expressed in Sf9 cells by scintillation proximity assay.
The nature of data set [16]: Plasma concentration in Sprague-Dawley rat at 10 mg/kg, sc after 1 hr. It is filed as ADME, organism-based. Details: dose 10 mg/kg, route subcutaneous. An outline of the steps: as §1
The test system of data set [17] is Striatum. Nature of the data set: Drug uptake in Wistar rat striatum at 0.03 mg/kg, iv after 2 to 30 mins. Particulars: in vivo. It is filed as ADME, organism-based. Details: dose 0.03 mg/kg, route intravenous. An outline of the steps: as §2
A short description of data set [18]: Ratio of drug level brain to plasma in Sprague-Dawley rat at 10 mg/kg, sc after 1 hr. The data set is classed as ADME, organism-based. Also noted: dose 10 mg/kg, route subcutaneous. Particulars: read-out: BPR. An outline of the steps: as §1
The target of data set [19] is cGMP-inhibited 3',5'-cyclic phosphodiesterase 3A (Homo sapiens, UniProt Q14432). Nature of the data set: Inhibition of human recombinant PDE3A expressed in Sf9 cells by scintillation proximity assay.
Data set [20] is described as follows: Plasma concentration in Wistar rat at 10 mg/kg, po after 1 hr. Also noted: dose 10 mg/kg, route oral. The data set is classed as ADME, organism-based. The procedure, abridged: as §1
Data set [21] in a line: Ratio of drug level brain to plasma in Wistar rat at 10 mg/kg, po after 1 hr. Particulars: read-out: BPR. Also noted: dose 10 mg/kg, route oral. The data set is classed as ADME, organism-based. The procedure, abridged:
as §1

The nature of data set [22]: Drug level in Wistar rat brain at 10 mg/kg, po after 1 hr. The data set is classed as ADME, organism-based. Details: dose 10 mg/kg, route oral. Particulars: read-out: Drug uptake. The procedure, abridged:
as §1

The nature of data set [23]: Selectivity ratio of IC50 for rat PDE10A to IC50 for human recombinant PDE2A. An outline of the steps: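 Inhibition of rat PDE10A and human PDE2A enzymes measured in vitro. IC50 values are mean ± SD of at least two experiments unless otherwise specified. The ratio is rat PDE10A IC50 divided by human PDE2A IC50.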
The nature of data set [24]: Ratio of drug level brain to plasma in Sprague-Dawley rat at 10 mg/kg, po after 1 hr. The data set is classed as ADME, organism-based. Also noted: dose 10 mg/kg, route oral. To be noted: read-out: BPR. The procedure, abridged:
as §1

Data set [25] is described as follows: Drug level in Sprague-Dawley rat brain at 10 mg/kg, po after 1 hr. Details: dose 10 mg/kg, route oral. It is filed as ADME, organism-based. To be noted: read-out: Drug uptake. An outline of the steps: as §1
A short description of data set [26]: Plasma concentration in Sprague-Dawley rat at 10 mg/kg, po after 1 hr. The data set is classed as ADME, organism-based. Also noted: dose 10 mg/kg, route oral. The procedure, abridged:
as §1

pIC50: −log10 of the molar value.

Chain of cGMP-dependent 3',5'-cyclic phosphodiesterase (O00408 whole entry): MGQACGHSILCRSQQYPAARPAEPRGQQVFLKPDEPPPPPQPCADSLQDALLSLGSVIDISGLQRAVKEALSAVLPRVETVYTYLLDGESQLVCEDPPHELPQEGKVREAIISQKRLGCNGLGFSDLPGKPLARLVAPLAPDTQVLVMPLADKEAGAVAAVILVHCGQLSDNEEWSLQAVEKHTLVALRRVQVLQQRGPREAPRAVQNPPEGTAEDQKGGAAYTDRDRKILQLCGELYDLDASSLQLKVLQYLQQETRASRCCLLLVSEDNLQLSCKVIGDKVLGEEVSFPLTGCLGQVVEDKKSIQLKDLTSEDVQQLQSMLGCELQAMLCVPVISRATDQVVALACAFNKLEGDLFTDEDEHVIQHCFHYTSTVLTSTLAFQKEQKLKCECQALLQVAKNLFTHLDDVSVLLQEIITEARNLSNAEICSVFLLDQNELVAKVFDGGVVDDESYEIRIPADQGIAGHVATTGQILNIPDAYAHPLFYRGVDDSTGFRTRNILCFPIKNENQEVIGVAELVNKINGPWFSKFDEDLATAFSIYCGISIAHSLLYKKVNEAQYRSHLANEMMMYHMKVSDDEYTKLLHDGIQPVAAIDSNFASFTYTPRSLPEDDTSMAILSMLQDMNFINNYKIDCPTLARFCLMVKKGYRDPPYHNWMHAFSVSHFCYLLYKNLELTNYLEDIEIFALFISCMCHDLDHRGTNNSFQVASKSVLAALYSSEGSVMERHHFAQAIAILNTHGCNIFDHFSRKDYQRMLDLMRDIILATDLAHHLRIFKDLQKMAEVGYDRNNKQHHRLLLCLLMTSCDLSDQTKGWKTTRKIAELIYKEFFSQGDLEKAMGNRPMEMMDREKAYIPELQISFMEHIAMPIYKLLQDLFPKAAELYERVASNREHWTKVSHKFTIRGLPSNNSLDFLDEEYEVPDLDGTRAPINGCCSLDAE
Chain of Dual 3',5'-cyclic-AMP and -GMP phosphodiesterase 11A (Q9HCR9 whole entry): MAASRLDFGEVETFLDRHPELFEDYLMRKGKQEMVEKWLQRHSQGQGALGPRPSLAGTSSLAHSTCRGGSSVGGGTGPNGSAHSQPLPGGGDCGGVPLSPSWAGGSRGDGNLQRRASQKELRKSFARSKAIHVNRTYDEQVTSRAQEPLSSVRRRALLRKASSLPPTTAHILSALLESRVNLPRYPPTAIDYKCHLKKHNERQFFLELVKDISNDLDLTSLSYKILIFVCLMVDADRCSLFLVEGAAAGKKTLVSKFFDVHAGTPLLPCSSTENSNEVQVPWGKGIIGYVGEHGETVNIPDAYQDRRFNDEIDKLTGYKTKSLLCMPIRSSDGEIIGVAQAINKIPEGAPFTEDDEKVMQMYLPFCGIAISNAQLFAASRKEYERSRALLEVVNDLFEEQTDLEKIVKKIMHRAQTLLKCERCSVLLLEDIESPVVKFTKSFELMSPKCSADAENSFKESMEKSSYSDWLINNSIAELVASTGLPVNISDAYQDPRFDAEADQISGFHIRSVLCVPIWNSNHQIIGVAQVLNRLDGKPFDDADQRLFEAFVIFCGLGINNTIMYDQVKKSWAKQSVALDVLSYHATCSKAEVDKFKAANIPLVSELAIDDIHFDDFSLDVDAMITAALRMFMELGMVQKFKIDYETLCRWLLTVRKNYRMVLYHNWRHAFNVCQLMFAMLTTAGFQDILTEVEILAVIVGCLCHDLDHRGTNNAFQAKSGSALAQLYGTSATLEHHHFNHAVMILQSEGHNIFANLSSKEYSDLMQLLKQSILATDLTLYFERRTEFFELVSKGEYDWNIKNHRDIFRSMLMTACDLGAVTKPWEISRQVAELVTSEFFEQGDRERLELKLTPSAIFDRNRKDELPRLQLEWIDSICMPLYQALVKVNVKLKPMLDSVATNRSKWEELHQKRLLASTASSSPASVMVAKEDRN
Chain of 3',5'-cyclic-AMP phosphodiesterase 4A (P27815 whole entry): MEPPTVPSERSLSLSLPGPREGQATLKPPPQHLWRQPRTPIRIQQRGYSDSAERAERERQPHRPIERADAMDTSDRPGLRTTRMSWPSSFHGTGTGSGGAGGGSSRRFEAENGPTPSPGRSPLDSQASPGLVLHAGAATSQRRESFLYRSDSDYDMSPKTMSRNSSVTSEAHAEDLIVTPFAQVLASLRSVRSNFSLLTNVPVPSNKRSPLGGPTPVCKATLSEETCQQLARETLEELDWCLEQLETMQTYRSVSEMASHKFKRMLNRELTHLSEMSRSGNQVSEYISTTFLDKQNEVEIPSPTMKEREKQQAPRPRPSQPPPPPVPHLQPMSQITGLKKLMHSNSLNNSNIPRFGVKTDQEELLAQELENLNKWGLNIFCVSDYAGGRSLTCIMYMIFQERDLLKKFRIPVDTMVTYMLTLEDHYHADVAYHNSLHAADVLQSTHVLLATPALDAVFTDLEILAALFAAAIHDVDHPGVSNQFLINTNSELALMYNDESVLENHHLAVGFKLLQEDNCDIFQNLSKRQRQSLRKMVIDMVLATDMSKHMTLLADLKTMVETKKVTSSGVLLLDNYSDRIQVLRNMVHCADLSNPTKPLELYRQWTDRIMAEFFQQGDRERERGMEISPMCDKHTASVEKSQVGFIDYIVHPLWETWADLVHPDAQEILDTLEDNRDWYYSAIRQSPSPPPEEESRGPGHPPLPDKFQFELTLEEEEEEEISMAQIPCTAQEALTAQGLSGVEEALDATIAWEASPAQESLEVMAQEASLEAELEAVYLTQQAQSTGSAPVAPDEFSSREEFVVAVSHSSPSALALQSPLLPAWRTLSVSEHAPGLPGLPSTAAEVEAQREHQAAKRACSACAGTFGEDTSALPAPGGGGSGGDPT
Chain of High affinity cGMP-specific 3',5'-cyclic phosphodiesterase 9A (O76083 whole entry): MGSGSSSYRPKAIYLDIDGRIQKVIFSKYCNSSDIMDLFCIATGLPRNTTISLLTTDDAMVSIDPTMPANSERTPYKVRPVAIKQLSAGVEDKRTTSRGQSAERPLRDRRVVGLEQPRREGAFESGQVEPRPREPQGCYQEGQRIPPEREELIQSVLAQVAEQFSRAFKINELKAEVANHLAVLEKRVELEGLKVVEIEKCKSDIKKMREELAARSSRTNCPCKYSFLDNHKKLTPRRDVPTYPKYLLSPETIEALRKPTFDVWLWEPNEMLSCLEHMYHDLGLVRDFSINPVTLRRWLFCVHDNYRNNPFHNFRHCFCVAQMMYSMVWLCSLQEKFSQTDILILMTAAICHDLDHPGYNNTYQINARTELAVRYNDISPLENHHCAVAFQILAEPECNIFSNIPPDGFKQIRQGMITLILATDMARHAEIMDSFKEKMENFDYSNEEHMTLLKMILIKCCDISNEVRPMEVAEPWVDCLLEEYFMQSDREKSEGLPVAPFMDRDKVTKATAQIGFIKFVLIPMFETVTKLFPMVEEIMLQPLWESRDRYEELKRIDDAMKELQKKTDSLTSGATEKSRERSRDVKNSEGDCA
Chain of cGMP-inhibited 3',5'-cyclic phosphodiesterase 3A (Q14432 whole entry): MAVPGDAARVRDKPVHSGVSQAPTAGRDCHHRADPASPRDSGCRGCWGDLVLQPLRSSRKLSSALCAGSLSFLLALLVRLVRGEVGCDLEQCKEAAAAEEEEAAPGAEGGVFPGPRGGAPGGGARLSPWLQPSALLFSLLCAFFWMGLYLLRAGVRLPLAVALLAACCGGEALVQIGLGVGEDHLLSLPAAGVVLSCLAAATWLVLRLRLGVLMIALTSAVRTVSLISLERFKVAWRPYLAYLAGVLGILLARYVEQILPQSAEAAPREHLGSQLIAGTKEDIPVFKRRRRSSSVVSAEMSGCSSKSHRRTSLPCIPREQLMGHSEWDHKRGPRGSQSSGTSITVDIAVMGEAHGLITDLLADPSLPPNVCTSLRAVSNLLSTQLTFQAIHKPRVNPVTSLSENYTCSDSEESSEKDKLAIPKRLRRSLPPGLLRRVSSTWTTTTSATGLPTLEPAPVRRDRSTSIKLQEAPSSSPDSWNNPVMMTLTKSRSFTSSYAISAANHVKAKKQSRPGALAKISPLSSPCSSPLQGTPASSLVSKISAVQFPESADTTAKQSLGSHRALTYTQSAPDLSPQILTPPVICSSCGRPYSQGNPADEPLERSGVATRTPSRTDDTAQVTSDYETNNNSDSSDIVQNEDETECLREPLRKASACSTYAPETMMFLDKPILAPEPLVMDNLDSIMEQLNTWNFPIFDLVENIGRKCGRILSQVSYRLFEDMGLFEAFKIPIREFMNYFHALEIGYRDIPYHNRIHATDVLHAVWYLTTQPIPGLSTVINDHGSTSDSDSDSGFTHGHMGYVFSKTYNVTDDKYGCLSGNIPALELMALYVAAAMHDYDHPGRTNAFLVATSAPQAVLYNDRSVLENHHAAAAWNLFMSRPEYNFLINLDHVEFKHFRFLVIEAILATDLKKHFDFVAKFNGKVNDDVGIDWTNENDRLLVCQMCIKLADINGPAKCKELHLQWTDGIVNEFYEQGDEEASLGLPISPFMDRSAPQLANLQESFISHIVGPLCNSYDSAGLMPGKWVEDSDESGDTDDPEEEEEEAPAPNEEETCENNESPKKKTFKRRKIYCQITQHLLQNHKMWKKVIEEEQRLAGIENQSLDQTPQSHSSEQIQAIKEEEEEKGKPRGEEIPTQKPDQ
Chain of Dual specificity calcium/calmodulin-dependent 3',5'-cyclic nucleotide phosphodiesterase 1B (Q01064 whole entry): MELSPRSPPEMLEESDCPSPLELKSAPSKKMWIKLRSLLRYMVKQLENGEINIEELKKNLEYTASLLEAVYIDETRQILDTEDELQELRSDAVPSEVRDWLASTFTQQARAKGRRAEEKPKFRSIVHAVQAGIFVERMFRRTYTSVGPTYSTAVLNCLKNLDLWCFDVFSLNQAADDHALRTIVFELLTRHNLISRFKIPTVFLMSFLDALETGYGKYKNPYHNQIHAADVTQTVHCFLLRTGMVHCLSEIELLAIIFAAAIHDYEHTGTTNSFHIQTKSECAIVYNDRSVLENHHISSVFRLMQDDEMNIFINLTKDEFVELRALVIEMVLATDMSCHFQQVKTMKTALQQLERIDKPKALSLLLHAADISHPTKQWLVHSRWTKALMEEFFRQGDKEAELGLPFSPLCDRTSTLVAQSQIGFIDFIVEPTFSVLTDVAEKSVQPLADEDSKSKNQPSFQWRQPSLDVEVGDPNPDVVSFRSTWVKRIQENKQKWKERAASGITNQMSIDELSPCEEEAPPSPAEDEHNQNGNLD

`CCNC(=O)c1ccc2nc(C)c3nnc(-c4cccnc4OC)n3c2c1`: in data set [1], the pIC50 was 7.55.

Consider `Cc1nc2ccc(CN3CCN(C)CC3)cc2n2c(-c3ccccc3Cl)nnc12`, for which, in data set [1], the negative-log IC50 (pIC50) was 8.15.

For the molecule `Cc1nc2ccc(C(=O)N(C)Cc3ccccc3)cc2n2c(-c3ccccc3Cl)nnc12`, the pIC50 in data set [1] was 7.72.

As for `Cc1nc2ccc(CN3CCC(O)CC3)cc2n2c(-c3ccccc3Cl)nnc12`, the negative-log IC50 (pIC50) in data set [1] was 8.01.

For `CCNC(=O)c1ccc2nc(C)c3nnc(-c4ccccc4F)n3c2c1`, in data set [1], the pIC50 was 8.55.

Turning to `Cc1nc2ccc(C(=O)NCCN3CCOCC3)cc2n2c(-c3ccccc3Cl)nnc12`, the concentration at 1 h in data set [2] amounted to 88 ng/g; in [4], 2540 ng/mL. In data set [3], the Kp at 1 h came out at 0.034.

Turning to `Cc1nc2ccc(CN3CCOCC3)cc2n2c(-c3ccccc3Cl)nnc12`, the negative-log IC50 (pIC50) in data set [5] is less than 5.00; in data set [7] it was less than 5.00; in data set [9], 5.72; in [11], 5.31; in data set [13], less than 5.00; in [14], less than 5.00. For the same molecule, the pIC50 in data set [1] is 8.55; in data set [15], less than 5.00; in [19] it was 5.11. In addition, the IC50 in data set [6] amounted to 2280 nM. Further, the Drug uptake result in data set [8], in data set [12] and in [17] was “Active” in each case. In addition, the concentration at 1 h in data set [10] amounted to 189 ng/g; in data set [16] it was 299 ng/mL. In addition, in data set [18], the Kp at 1 h was determined as 0.62.

On to `CCNCc1ccc2nc(C)c3nnc(-c4ccccc4Cl)n3c2c1`, for which the concentration at 1 h in data set [10] was found to be 628 ng/g; in data set [16], 845 ng/mL. Further, the Kp at 1 h in [18] was determined as 0.73.

In the case of `Cc1nc2ccc(C(=O)NCCN3CCCC3)cc2n2c(-c3ccccc3Cl)nnc12`, the concentration at 1 h in data set [2] came to 143 ng/g; in data set [4], 1070 ng/mL. The Kp at 1 h in data set [3] was determined as 0.14. Moreover, in [1], the negative-log IC50 (pIC50) is 8.66.

With `CCNC(=O)c1ccc2nc(C)c3nnc(-c4ccccc4Cl)n3c2c1`, the concentration at 1 h is 1880 ng/mL in data set [20] and 185 ng/g in data set [22]. In addition, the Kp at 1 h in [21] was 0.11.

As for `Cc1nc2ccc(C(=O)NCCc3ccccc3)cc2n2c(-c3ccccc3Cl)nnc12`, the pIC50 in [1] was 8.77.

As for `Cc1nc2ccc(C(=O)NCc3ccccc3)cc2n2c(-c3ccccc3Cl)nnc12`, in data set [23], the Ratio IC50 amounted to 32. The pIC50 in data set [1] was 9.42.

As to `CCOC(=O)c1ccc2nc(C)c3nnc(-c4ccccc4Cl)n3c2c1`, the pIC50 in [1] was 8.36.

As to `CCNC(=O)c1ccc2nc(C)c3nnc(-c4cnccc4C)n3c2c1`, the concentration at 1 h stood at 98 ng/g in data set [10] and 2800 ng/mL in data set [16]. In addition, the Kp at 1 h in data set [18] was 0.036.

With `CCNC(=O)c1ccc2nc(C)c3nnc(-c4ccccc4OC)n3c2c1`, in [1], the pIC50 is 8.23.

For the molecule `CCNC(=O)c1ccc2nc(C)c3nnc(-c4cncc(OC)c4)n3c2c1`, the Kp at 1 h in [24] amounted to 0.034. Also, the concentration at 1 h in [25] was 16 ng/g; in [26], 467 ng/mL.

On to `Cc1nc2ccc(CN3CCCC(CO)C3)cc2n2c(-c3ccccc3Cl)nnc12` (centres undefined), for which the results for the concentration at 1 h in data set [2] and in data set [4] were 99 ng/g and 569 ng/mL, respectively. The Kp at 1 h in data set [3] turned out to be 0.18.

In the case of `CCNC(=O)c1ccc2nc(C)c3nnc(-c4ccccn4)n3c2c1`, the pIC50 in data set [1] was 6.58.
